PMC5665024 (Chemical research in toxicology, 2017)
≈ marks a conversion by molar mass, not a printed value. Read-outs that look alike come from different tables or passages of the source.

Experiments:
[1] = biological target: human DNA polymerase β (pol β) (Homo sapiens, UniProt P06746); assay: Steady-state primer extension assay, pol β; format: biochemical
[2] = Solubility limit of honokiol in polymerase buffer; format: physicochemical
rats = details: dose of 100 mg/kg; cited from earlier work
A549 cells = assay: MTS assay of cell proliferation, A549; format: cell-based, human; details: A549, 24 h
How it was run: (§1)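 Cells grown in DMEM with 10% FBS at 37 °C and 5% CO2. Plated at 5 × 10^3 per well, grown 24 h, then exposed 24 or 72 h to test compound alone or in pairs: 10 μM bleomycin-type or 250 μM alkylating agent added to the lignan, or 10 μM lignan added to either. DMSO 0.2% final; vehicle controls. MTS/PMS for 4 h; A492; cell-free background. Triplicate; IC50 fit, 95% CI.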

pol η binding to DNA = biological target: T1, pol η binding to DNA (Homo sapiens, UniProt Q9Y253); assay: Polymerase–DNA interaction, electrophoretic mobility shift assay, pol η; details: native PAGE
T1 sequence (Q9Y253 1-713): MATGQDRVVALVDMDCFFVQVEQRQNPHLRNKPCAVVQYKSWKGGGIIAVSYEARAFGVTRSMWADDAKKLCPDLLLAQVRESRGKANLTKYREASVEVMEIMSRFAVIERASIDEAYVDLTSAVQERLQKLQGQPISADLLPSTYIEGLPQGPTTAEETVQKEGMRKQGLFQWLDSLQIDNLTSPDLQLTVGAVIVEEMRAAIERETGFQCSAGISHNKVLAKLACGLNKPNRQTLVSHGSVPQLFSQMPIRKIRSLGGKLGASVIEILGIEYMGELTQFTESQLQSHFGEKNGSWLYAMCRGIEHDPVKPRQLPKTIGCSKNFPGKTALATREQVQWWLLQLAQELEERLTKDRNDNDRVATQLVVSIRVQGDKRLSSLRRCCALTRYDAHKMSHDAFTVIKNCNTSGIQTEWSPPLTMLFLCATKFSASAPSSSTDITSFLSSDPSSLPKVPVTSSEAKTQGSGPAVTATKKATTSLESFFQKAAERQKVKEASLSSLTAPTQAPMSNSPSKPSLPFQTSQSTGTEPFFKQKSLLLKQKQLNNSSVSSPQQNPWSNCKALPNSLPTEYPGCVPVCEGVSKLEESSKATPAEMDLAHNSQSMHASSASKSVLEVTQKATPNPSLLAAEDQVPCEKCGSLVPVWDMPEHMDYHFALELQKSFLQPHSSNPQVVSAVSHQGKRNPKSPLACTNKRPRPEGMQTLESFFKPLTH

pol λ binding to DNA = biological target: T2, pol λ binding to DNA (Homo sapiens, UniProt Q9UGP5); assay: Polymerase–DNA interaction, electrophoretic mobility shift assay, pol λ; details: for inhibition of DNA binding to polymerase (EMSA): honokiol up to 200 μM, polymerase in excess of DNA
T2 sequence (Q9UGP5 1-575): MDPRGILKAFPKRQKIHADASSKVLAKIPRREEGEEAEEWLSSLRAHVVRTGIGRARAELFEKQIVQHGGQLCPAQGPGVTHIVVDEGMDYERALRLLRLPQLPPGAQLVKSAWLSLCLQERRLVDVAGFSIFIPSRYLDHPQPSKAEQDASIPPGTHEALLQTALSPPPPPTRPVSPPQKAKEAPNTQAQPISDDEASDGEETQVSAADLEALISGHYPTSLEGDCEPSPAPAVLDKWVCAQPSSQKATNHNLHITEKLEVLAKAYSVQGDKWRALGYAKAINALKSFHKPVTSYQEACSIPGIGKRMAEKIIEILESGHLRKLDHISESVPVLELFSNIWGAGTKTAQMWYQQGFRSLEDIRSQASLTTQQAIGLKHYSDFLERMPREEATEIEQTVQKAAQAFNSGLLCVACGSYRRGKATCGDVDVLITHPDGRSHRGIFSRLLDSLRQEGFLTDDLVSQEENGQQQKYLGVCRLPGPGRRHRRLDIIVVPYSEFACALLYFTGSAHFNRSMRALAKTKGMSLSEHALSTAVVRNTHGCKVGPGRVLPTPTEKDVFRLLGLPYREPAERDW

[3] = cited from earlier work
[4] = biological target: T3, human DNA polymerase η (pol η) (Homo sapiens, UniProt Q9Y253); assay: Steady-state primer extension assay, pol η; format: biochemical
T3 sequence (Q9Y253 1-713): T1 sequence (Q9Y253 1-713)

[5] = test system: HL60 promyelocytic leukemia cells; details: mice xenografted with HL60 promyelocytic leukemia cells; cited from earlier work
MCF7 cells = assay: MTS assay of cell proliferation, MCF7; format: cell-based, human; details: for IC50: Homo sapiens; for −log(IC50) (95% CI): tested compound alone
How it was run: as §1

UACC903 cells = assay: MTS assay of cell proliferation, UACC903; format: cell-based, human; details: for IC50: Homo sapiens; for −log(IC50) (95% CI): tested compound alone
How it was run: as §1

[6] = biological target: T4, human DNA polymerase λ (pol λ) (Homo sapiens, UniProt Q9UGP5); assay: Steady-state primer extension assay, pol λ; format: biochemical
T4 sequence (Q9UGP5 1-575): T2 sequence (Q9UGP5 1-575)

pol β binding to DNA = pol β binding to DNA (Homo sapiens, UniProt P06746); assay: Polymerase–DNA interaction, electrophoretic mobility shift assay, pol β; details: for inhibition of DNA binding to polymerase (EMSA): honokiol up to 200 μM, polymerase in excess of DNA
[7] = biological target: DNA polymerase I from E. coli (Klenow fragment), Kf(exo-) (Escherichia coli, UniProt P00582, D355A/E357A); assay: Steady-state primer extension assay, Kf; format: biochemical
PANC1 cells = assay: MTS assay of cell proliferation, PANC1; format: cell-based, human; details: for IC50: Homo sapiens; for −log(IC50) (95% CI): tested compound alone
How it was run: as §1

[8] = eq 3, factor on Km/Ki, 95% confidence limits
[9] = eq 3, residual catalysis with HNL bound, 95% confidence limits

## C=CCc1ccc(O)c(-c2ccc(O)c(CC=C)c2)c1 [HNL, 2-(4-hydroxy-3-prop-2-enyl-phenyl)-4-prop-2-enyl-phenol]
[1]
  IC50: 0.6 µM
[1]; Ki, hyperbolic mixed-type inhibition fit (eq 3), vs dCTP, 95% confidence limits
  Ki: 4 µM
[1]; [8]
  α: 0.55 (0.31, 0.79)
[1]; [9]
  β: 0.20 (0.15, 0.25)
[1]; steady-state kinetic analysis
  inhibition mechanism versus dCTP: mixed-type noncompetitive
[2]
  solubility: 200 µM (≈ 53.3 µg/mL)
rats
  toxicity and side effects in rats: nontoxic with no side effects
A549 cells; tested compound alone
  −log(IC50) (95% CI): 4.6 (4.5, 4.8)
A549 cells; Homo sapiens, read-out: −log(IC50) (95% CI), A549, 24 h, tested compound alone (converted)
  IC50: 25.1 µM
Pol η binding to DNA
  inhibition of DNA binding to polymerase (EMSA): does not inhibit DNA binding
Pol λ binding to DNA
  Ki: > 500 µM
Pol λ binding to DNA; listed as Honokiol
  inhibition of DNA binding to polymerase (EMSA): does not inhibit DNA binding
Pol λ binding to DNA; listed as honokiol
  inhibition of DNA binding to polymerase (EMSA): did not inhibit the binding of the DNA to the polymerase
[3]
  crossing of blood–brain and blood–cerebrospinal fluid barriers: crosses the blood–brain and blood–cerebrospinal fluid barriers
[4]
  IC50: 10 µM
  Ki: 20 µM
[4]; [8]
  α: 0.49 (0.12, 0.85)
[4]; [9]
  β: 0.03 (–0.10, 0.15)
[4]; steady-state kinetic analysis
  inhibition mechanism versus dCTP: linear mixed-type noncompetitive
[5]
  prolonging life in xenografted mice: effective in prolonging life
MCF7 cells; MCF7, 24 h, read-out: −log(IC50) (95% CI), MCF7, 24 h, tested compound alone (converted)
  IC50: 20 µM
MCF7 cells; MCF7, 72 h, read-out: −log(IC50) (95% CI), MCF7, 72 h, tested compound alone (converted)
  IC50: 15.8 µM
MCF7 cells; MCF7, 24 h
  −log(IC50) (95% CI): 4.8 (4.7, 4.8)
MCF7 cells; MCF7, 72 h
  −log(IC50) (95% CI): 4.9 (4.8, 5.0)
UACC903 cells; UACC-903, 24 h, read-out: −log(IC50) (95% CI), UACC903, 24 h, tested compound alone (converted)
  IC50: 25.1 µM
UACC903 cells; UACC-903, 72 h, read-out: −log(IC50) (95% CI), UACC903, 72 h, tested compound alone (converted)
  IC50: 15.8 µM
UACC903 cells; UACC903, 24 h
  −log(IC50) (95% CI): 4.6 (4.47, 4.8)
UACC903 cells; UACC903, 72 h
  −log(IC50) (95% CI): 4.8 (4.65, 4.9)
[6]
  IC50: 0.8 µM
  Ki: 8.3 µM
[6]; [8]
  α: 0.51 (0.24, 0.78)
[6]; [9]
  β: 0.07 (0.02, 0.12)
[6]; steady-state kinetic analysis
  inhibition mechanism versus dCTP: mixed-type noncompetitive
Pol β binding to DNA
  Ki: > 500 µM
Pol β binding to DNA; listed as Honokiol
  inhibition of DNA binding to polymerase (EMSA): does not inhibit DNA binding
Pol β binding to DNA; listed as honokiol
  inhibition of DNA binding to polymerase (EMSA): did not inhibit the binding of the DNA to the polymerase
[7]
  IC50: 80 µM
  Ki: 26 µM
[7]; [8]
  α: 0.48 (0.23, 0.74)
[7]; [9]
  β: 0.16 (0.09, 0.23)
[7]; steady-state kinetic analysis
  inhibition mechanism versus dCTP: mixed-type noncompetitive
PANC1 cells; PANC-1, 24 h, read-out: −log(IC50) (95% CI), PANC1, 24 h, tested compound alone (converted)
  IC50: 20 µM
PANC1 cells; PANC-1, 72 h, read-out: −log(IC50) (95% CI), PANC1, 72 h, tested compound alone (converted)
  IC50: 7.94 µM
PANC1 cells; PANC1, 24 h
  −log(IC50) (95% CI): 4.6 (4.5, 4.8)
PANC1 cells; PANC1, 72 h
  −log(IC50) (95% CI): 4.8 (4.7, 4.9)
